In PubChem BioAssay:
Active and inactive are the calls of the source.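 Rule for the calls, unless noted: active = fluorescence slope higher than the sample average by over 3 SD (cut at about -0.22 in these data, passing the limit was not always enough); inactive = the rest.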

How the values were obtained:
[1] = inhibitors of TNFa-induced NFkB p65 translocation, primary screen, imaging, HUVEC, MLSMR starter and 10KST1 sets (AID 438;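 active = inhibition above 20% together with a positive visual image hit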;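 note: compound added about 3h40 before a 20 min TNFalpha stimulation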;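 for inhibition: signal is the nuclear over cytoplasmic p65 intensity ratio per well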); conditions: HUVEC TNFa-induced p65 nuclear translocation; cell count: measured here: nuclei count (cytotoxicity indicator), at 2.08 µM; inhibition: at 2 µM, stronger effect = higher value, 0% TNFa-plus-vehicle, 100% no-TNFa wells
[2] = endothelial E-selectin expression blockers – imaging, HUVEC, immunofluorescence, MLSMR starter and 10KST1 sets, primary screen (AID 487;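 active = visually confirmed hit in the image check and inhibition above 20%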;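 for inhibition: signal is fraction of cell area covered by stained E-selectin grains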;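 for nuclei count: 100% = median nuclei count of all wells on the same plate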); conditions: HUVEC TNFalpha-induced E-selectin immunofluorescence imaging, at 2 µM; inhibition: stronger effect = higher value; nuclei count: measured here: cell number, toxicity
[3] = Primary imaging screen for DUSP6 inhibitors that restore phospho-Erk in transfected HeLa cells, chemical complementation (AID 609;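 active = compounds giving at least 50% inhibition in the cell-based MKP-3 phosphatase rescue imaging test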;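 for inhibition: phospho-Erk level distribution per well compared with pooled transfected vehicle control wells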); conditions: HeLa MKP-3 transfected, phospho-Erk imaging KS statistic, at 10 µM, cells stimulated with TPA for 15 min
[4] = molecular target: Dual specificity protein phosphatase 6 (Homo sapiens) (UniProt Q16828); assay: as above; conditions: HeLa MKP-3 transfected, phospho-Erk imaging KS statistic; at 10 µM; stronger effect = higher value; cells stimulated with TPA for 15 min
Dual specificity protein phosphatase 6 (Homo sapiens), sequence (Q16828 whole entry, looked up): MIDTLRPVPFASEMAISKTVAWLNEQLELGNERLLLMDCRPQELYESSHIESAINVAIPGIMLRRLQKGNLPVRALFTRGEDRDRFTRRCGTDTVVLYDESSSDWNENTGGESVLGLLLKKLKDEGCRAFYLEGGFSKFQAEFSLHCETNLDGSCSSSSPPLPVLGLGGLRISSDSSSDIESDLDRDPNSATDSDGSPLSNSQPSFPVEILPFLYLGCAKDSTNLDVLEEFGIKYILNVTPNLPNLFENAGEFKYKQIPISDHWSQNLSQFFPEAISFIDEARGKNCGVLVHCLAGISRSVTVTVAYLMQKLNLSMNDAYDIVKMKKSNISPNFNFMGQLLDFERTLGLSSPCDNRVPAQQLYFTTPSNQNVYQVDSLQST

[5] = molecular target: Voltage-gated potassium channel subunit beta-2 (Rattus norvegicus) (UniProt P62483); assay: inhibitors of rat Kvbeta2 reductase activity – biochemical, NADPH fluorescence, primary screen (AID 622); conditions: recombinant KvBeta, 4-cyanobenzaldehyde reduction, at 10 µM, stronger effect = higher value;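 note: slope of raw intensity against log time taken from 70 to 1610 s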
Voltage-gated potassium channel subunit beta-2 (Rattus norvegicus), sequence (P62483 whole entry, looked up): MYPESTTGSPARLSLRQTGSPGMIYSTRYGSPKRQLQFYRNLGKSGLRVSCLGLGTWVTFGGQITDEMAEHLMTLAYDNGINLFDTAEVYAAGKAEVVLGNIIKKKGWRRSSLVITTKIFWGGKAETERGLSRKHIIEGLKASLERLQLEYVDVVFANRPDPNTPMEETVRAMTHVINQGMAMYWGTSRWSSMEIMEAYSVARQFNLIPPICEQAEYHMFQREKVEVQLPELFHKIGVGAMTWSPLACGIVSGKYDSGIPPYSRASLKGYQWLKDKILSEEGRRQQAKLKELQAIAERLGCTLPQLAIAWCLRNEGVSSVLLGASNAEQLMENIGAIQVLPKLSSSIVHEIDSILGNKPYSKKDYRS

[6] = molecular target: Voltage-gated potassium channel subunit beta-2 (Rattus norvegicus) (UniProt P62483); assay: enhancers of rat Kvbeta2 NADPH turnover – biochemical, NADPH fluorescence, primary screen (AID 623;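 active = NADPH fluorescence slope more negative than the mean of all samples by about 3 SD, 99.7% confidence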;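 note: fluorescence intensity change per second fitted from 20 to 320 s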); conditions: Recombinant KvBeta, NADPH fluorescence decrease slope, 10 min; at 10 µM; stronger effect = lower value
[7] = molecular target: Alpha-2C adrenergic receptor (Homo sapiens) (UniProt P18825); assay: compounds altering alpha2C-coupled GIRK flux – cell-based, HEK293 alpha2C/GIRK1/2, thallium flux, primary screen (AID 624;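 active = fluorescence slope after compound addition differing from the mean of all screened samples at 99.7% confidence, in either direction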;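 note: slope of fluorescence ratio to pre-addition baseline per second over 15 to 24 s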); conditions: thallium flux BTC fluorescence, at 10 µM, actives lie on both sides
Alpha-2C adrenergic receptor (Homo sapiens), sequence (P18825 whole entry, looked up): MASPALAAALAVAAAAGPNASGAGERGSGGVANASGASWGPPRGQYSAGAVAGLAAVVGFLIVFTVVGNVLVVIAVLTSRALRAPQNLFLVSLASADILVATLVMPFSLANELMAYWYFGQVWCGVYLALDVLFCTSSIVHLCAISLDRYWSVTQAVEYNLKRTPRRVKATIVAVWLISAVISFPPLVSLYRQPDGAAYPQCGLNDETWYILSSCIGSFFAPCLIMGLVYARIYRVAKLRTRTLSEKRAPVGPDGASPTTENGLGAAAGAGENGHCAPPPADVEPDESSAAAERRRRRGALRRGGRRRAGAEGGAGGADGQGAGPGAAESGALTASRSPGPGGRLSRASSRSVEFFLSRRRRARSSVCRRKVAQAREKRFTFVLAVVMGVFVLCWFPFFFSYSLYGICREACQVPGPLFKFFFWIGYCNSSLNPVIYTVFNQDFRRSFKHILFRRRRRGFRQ

[8] = inhibitors of larval lipid processing in zebrafish, primary screen, whole organism, PED6 fluorescence, gall bladder and intestine (AID 686;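 active = a full or partial loss of lipid-probe fluorescence in the fish gall bladder, intestine or both, judged by eye; inactive = no fluorescence loss, or compound toxic to the fish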;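 note: larvae 5 to 7 days old with five fish per well; signal comes from phospholipase A2 cleavage of quenched PED6 carried via bile; overnight exposure to compound and PED6 before scoring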); conditions: Zebrafish larvae PED6 lipid processing, fluorescence scoring; screened at 20 µM (by protocol)
Summary of the method: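 system = live zebrafish larvae aged 5-7 days, whole organism | probe or stimulus = ingested quenched lipid PED6 at 100 nM | doses = 20 µM single dose | timing = overnight exposure | detection = fluorescence microscopy with visual scoring of gall bladder and intestine | read-out = visual per-well fluorescence inhibition score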

[9] = loss of swimming-algae plug formation – whole organism, Chlamydomonas reinhardtii, WT vs cilia-less mutant, absorbance, 96-well, primary screen (AID 463189;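 active = inhibition at or above 50% relative to wild type and mutant plate controls; inactive = inhibition below 50%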;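 note: 0% = wild type cc124 cells in DMSO and 100% = ciliumless bld1 mutant cells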); conditions: Chlamydomonas reinhardtii gravitaxis, OD600 absorbance, 2 days; at 10 µM; stronger effect = higher value
[10] = measured here: cell density z-score
[11] = measured here: nuclear c-Myc green intensity z-score
[12] = measured here: nuclear pErk red intensity z-score, stronger effect = higher value

| Structure (SMILES) | cell count [1] | inhibition [1] | inhibition [2] | nuclei count [2] | z-score [3, 10] | z-score [3, 11] | z-score [3, 12] | inhibition [4] | fluorescence slope [5] | NADPH fluorescence slope [6] | slope [7] | outcome [8] | inhibition [9] |
| --- | --- | --- | --- | --- | --- | --- | --- | --- | --- | --- | --- | --- | --- |
| COc1ccc(/C(O)=C2/C(=O)C(=O)N(CCCN(C)C)C2c2cccc(Cl)c2)cc1OC (centres undefined) | 382 | -1.1% (inactive) | -135% (inactive) | 155% | -1.5 | 0.328 | 0.495 | 3.66% (inactive) | -0.393 (inactive) | -5.4e-05 (inactive) | 0.00697 (inactive) | inactive | 0.268% (inactive) |
| CCc1ccc(NC(=O)CSC2=C(C#N)C(c3ccco3)C3=C(CCCC3=O)N2)cc1 (centres undefined) | 461 | -1.3% (inactive) | -13.8% (inactive) | 117% | -0.838 | 1.11 | 0.462 | 5.57% (inactive) | -0.501 (inactive) | -8.3e-05 (inactive) | 0.00507 (inactive) | inactive | -1.64% (inactive) |
| Cc1cc(=O)oc(C)c1C(=O)N1CCN(C)CC1 | 367 | -10.4% (inactive) | -117% (inactive) | 167% | -1.15 | 0.212 | 0.815 | -8.59% (inactive) | -0.463 (inactive) | -0.000105 (inactive) | 0.00444 (inactive) | inactive | 5.44% (inactive) |
| Cc1nc(NCc2ccccc2)c(C(N)=O)c2c1COC(C)(C)C2 | 643 | -5.8% (inactive) | -17.6% (inactive) | 192% | 0.783 | 0.565 | -0.208 | 9.39% (inactive) | -0.512 (inactive) | -7.6e-05 (inactive) | 0.00486 (inactive) | inactive | -5.71% (inactive) |
| CC(C)C(C(=O)Nc1ncn[nH]1)N1C(=O)c2ccccc2C1=O (centres undefined) | 520 | -7% (inactive) | -28.4% (inactive) | 121% | -1.38 | 0.141 | 1.7 | -4.27% (inactive) | -0.47 (inactive) | -7.2e-06 (inactive) | 0.0054 (inactive) | inactive | 0.44% (inactive) |
| CC1(C)Cc2c(C#N)c(NCCN3CCOCC3)nc(-c3ccco3)c2CO1 | 579 | -8.4% (inactive) | -62.4% (inactive) | 149% | 0.114 | 1.74 | -1.62 | 26.5% (inactive) | -0.295 (inactive) | -3e-06 (inactive) | 0.00581 (inactive) | inactive | 34% (inactive) |
| O=C(CCC1CCCC1)N1CCC(N2CCN(c3ccccc3)CC2)CC1 | 411 | -9.4% (inactive) | -188% (inactive) | 140% | 0.947 | 0.889 | -0.837 | 9.39% (inactive) | -0.446 (inactive) | 4.6e-06 (inactive) | 0.00549 (inactive) | inactive | 62.1% (active) |
| CC1(C)Cc2c(sc(NC(=O)c3ccc(Br)o3)c2C#N)CO1 | 406 | -17.8% (inactive) | -330% (inactive) | 140% | 0.838 | -0.788 | -0.494 | 7.48% (inactive) | -0.371 (inactive) | -1.6e-05 (inactive) | 0.00697 (inactive) | inactive | 8.5% (inactive) |
| CCCCNC(=O)C(C#N)c1nc2ccccc2nc1N1CCN(c2ccccc2F)CC1 (centres undefined) | 406 | 7.2% (inactive) | -12% (inactive) | 105% | -0.801 | -1.22 | 0.341 | -1.12% (inactive) | -0.475 (inactive) | -3.8e-05 (inactive) | 0.00688 (inactive) | inactive | 6.61% (inactive) |
| CSCCC(CO)NC(=O)OCc1ccccc1 (centres undefined) | 562 | -15% (inactive) | -130% (inactive) | 142% | 1.72 | -0.612 | -0.962 | 3.97% (inactive) | -0.503 (inactive) | -8.5e-05 (inactive) | 0.00774 (inactive) | inactive | 2.98% (inactive) |
| COc1ccc2c(c1OC)C(=O)N1c3ccccc3C(=O)N(c3ccccc3)C21 (centres undefined) | 475 | -9.6% (inactive) | -84.9% (inactive) | 169% | 0.407 | -0.0149 | -0.273 | 2.46% (inactive) | -0.319 (inactive) | -5.5e-06 (inactive) | 0.00449 (inactive) | inactive | 3.79% (inactive) |
| CCCOC(=O)CSC1=C(C#N)C(c2ccccc2OC)C(C#N)C(=O)N1 (centres undefined) | 496 | -3.9% (inactive) | -60% (inactive) | 136% | -0.969 | 0.676 | 0.273 | -2.07% (inactive) | -0.5 (inactive) | -7.4e-05 (inactive) | 0.00543 (inactive) | inactive | -12.6% (inactive) |
| COc1ccccc1N1CCN(C2CCN(C(=O)c3cccs3)CC2)CC1 | 390 | -7.8% (inactive) | -197% (inactive) | 173% | -0.252 | 0.0653 | 1.15 | -5.89% (inactive) | -0.397 (inactive) | -3e-05 (inactive) | 0.00342 (inactive) | inactive | 22.3% (inactive) |
